From ChEMBL document CHEMBL1122329, “Synthesis and antianxiety activity of (omega-piperazinylalkoxy)indan derivatives” (J Med Chem, 1983) come the findings set out here.

In data set [1] the test system is Rattus norvegicus. Kind of data set: Evaluated for neuroleptic-like property using open-field test in rats(increase in ambulation at 3 to 20 mg/kg on peroral administration. Particulars: dose mg/kg 3-20, route oral. It counts as functional.
Data set [2] deals with Mus musculus. The data set is described as follows: Evaluated for hypothermic activity in mice at 30 mg/kg on peroral administration. It counts as functional. Conditions: route oral. In short, it runs like this: (§1)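 Six mice per group were dosed orally 1 h before testing. Rectal temperature was read with an electronic thermometer. Results are given as degrees of hypothermia (Δt °C) versus an untreated group.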

Data set [3] deals with Rattus norvegicus. The data set is described as follows: Evaluated for neuroleptic-like property using anti-methamphetamine test in rats on peroral administration. The format is functional. Particulars: po. Summed up:
(§2)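 Groups of six rats were dosed orally, then given methamphetamine 5 mg/kg ip 1 h later. Stereotypy was scored 0–4: sleep/eyes closed 0, motionless/eyes open 1, moving around cage 2, sniffing 3, continuous licking or gnawing 4. ED50 was the dose halving mean score versus controls, with 95% confidence limits.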

In data set [4] the test system is Mus musculus. Kind of data set: Cataleptogenic action in mice on peroral administration. It counts as functional. Particulars: po. Summed up:
(§3)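 Six mice per group were dosed orally 1 h before testing. Forepaws were placed on a horizontal steel bar to force an abnormal posture. Holding the posture over 30 s counted as catalepsy. ED50 was the dose giving catalepsy in 50% of animals, with 95% confidence limits.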

The subject of data set [5] is Mus musculus. Kind of data set: Evaluated for muscle-relaxant action in mice on peroral administration. The format is functional. Conditions: po. In short, it runs like this:
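Traction test: mice, eight per group, dosed orally; 1 h later forepaws placed on horizontal wire bar 30 cm high; failure to bring hind feet onto wire within 5 s counted as muscle relaxation.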

Data set [6] can be described thus: Toxicity on peroral administration to mice. It counts as organism-based. Particulars: mouse, in vivo, po. In short, it runs like this:
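Oral dosing to mice, eight per group; LD50 calculated by Litchfield-Wilcoxon method.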

Data set [7] relates to Mus musculus. The data set is described as follows: Anti-morphine activity against morphine-induced Straub''s tail reaction in mice expressed as % inhibition at 25 mg/kg peroral administration. The format is functional. Particulars: route oral. Summed up: (§4)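 Six mice per group received test compounds orally 1 h before morphine (20 mg/kg ip). Straub's tail reaction was scored as the index of morphine's CNS stimulant action.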

Data set [8] deals with Mus musculus. The data set is described as follows: Cataleptogenic action in mice on peroral administration; value may range from 30 to 71. The format is functional. Conditions: po. In short, it runs like this: as §3
Data set [9] can be described thus: Ratio of muscle relaxant action to antifighting effect. It counts as functional. Summed up:
(§5)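 Muscle relaxation was measured by traction test in mice (eight per group), 1 h after oral dosing. Forepaws were placed on a horizontal wire bar 30 cm high. Failure to bring the hind feet onto the wire within 5 s counted as relaxation. This action was set in ratio with the antifighting effect.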

In data set [10] the test system is Mus musculus. Kind of data set: Evaluated for hypothermic activity in mice at 30 mg/kgo n peroral administration. Conditions: dose 30 mg/kg; route oral. It counts as functional. Summed up:
as §1

Data set [11] has as its system Mus musculus. The data set is described as follows: Anti-morphine activity against the morphine-induced Straub's tail reaction in mice on peroral administration. It counts as functional. Conditions: po. Summed up:
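Mice, six per group, dosed orally with test compound 1 h before morphine (20 mg/kg ip); Straub's tail reaction scored as index of morphine CNS stimulation.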

The test system of data set [12] is Mus musculus. Kind of data set: Anti-fighting potency against foot shock induced fighting behavior in mice expressed as % inhibition at 25 mg/kg peroral administration. The format is functional. Particulars: route oral.
Data set [13] concerns Rattus norvegicus. The data set is described as follows: Evaluated for neuroleptic-like property using open-field test in rats(increase in ambulation at 3 to 20 mg/kg on peroral administration; value may range from 11.9 to 23.1. The format is functional. Conditions: dose mg/kg 3-20, route oral.
Data set [14] has as its system Rattus norvegicus. Kind of data set: Evaluated for neuroleptic-like property using open-field test in rats(increase in ambulation at 3 to 20 mg/kg) on peroral administration; value may range from 8.4 to 17.0. The format is functional. Particulars: dose mg/kg 3-20, route oral.
In data set [15] the test system is Mus musculus. Kind of data set: Anti-morphine activity against the morphine-induced Straub''s tail reaction in mice expressed as % inhibition at 25 mg/kg peroral administration. Particulars: route oral. It counts as functional. In short, it runs like this:
as §4

The nature of data set [16]: Ratio of the muscle relaxant action to antifighting effect. The format is functional. Summed up: as §5
Data set [17] relates to Rattus norvegicus. The data set is described as follows: Evaluated for neuroleptic-like property using open-field test in rats(increase in ambulation at 3 to 20 mg/kg on peroral administration; value may range from 7.3 to 13.9. It counts as functional. Particulars: dose mg/kg 3-20, route oral.
Data set [18] has as its system Rattus norvegicus. Kind of data set: Evaluated for neuroleptic-like property using open-field test in rats(increase in ambulation at 3 to 20mg/kg on peroral administration; value may range from 8.1 to 13.2. The format is functional. Particulars: po.
The test system of data set [19] is Rattus norvegicus. Kind of data set: Evaluated for neuroleptic-like property using anti-methamphetamine test in rats on peroral administration; value may range from 20 to 79. Particulars: po. It counts as functional. In short, it runs like this:
as §2

Data set [20] has as its system Mus musculus. The data set is described as follows: Cataleptogenic action in mice on peroral administration; value ranges from 26-93. The format is functional. Conditions: po. Summed up: as §3

The term ED50 denotes the dose at which the effect has come halfway, by size or by number of responders. Regarding `CN(C)CCCN1c2ccccc2Sc2ccc(Cl)cc21` [CHLORPROMAZINE], the ED50 turned out to be 10.1 mg/kg in data set [1], 15 mg/kg in data set [3] and 17 mg/kg in data set [4]. Besides, the Delta t in data set [2] is listed as -1.5.

What is called LD50 is the dose expected to kill half of the subjects tested. Read a low LD50 as a more toxic substance. For `CNC1=Nc2ccc(Cl)cc2C(c2ccccc2)=[N+]([O-])C1` [CHLORDIAZEPOXIDE], the Delta t in data set [2] was found to be 0.2. Moreover, the ED50 in data set [3] is over 30 mg/kg; in data set [5], 8 mg/kg; in data set [4], over 30 mg/kg. The same compound returned an LD50 in [6] of 700 mg/kg.

Usually inhibition in vivo stands for the drop in the measured response relative to a control, in per cent. Take `Cc1cc2c(cc1OCCCN1CCN(c3ccccc3)CC1)CCC2.Cl.Cl`: the inhibition in vivo at 25 mg/kg in data set [7] was found to be 94%; in data set [12], 83%. The ED50 was 56 mg/kg in data set [8], over 100 mg/kg in data set [3], 16 mg/kg in data set [11] and 16.6 mg/kg in data set [13]. For the same compound, in [9], the Ratio was found to be 5.41. This compound gave a Delta t in [10] of -2.5 °C. The same compound came in with an LD50 in data set [6] of over 2000 mg/kg.

With `Cl.Cl.c1ccc(N2CCN(CCCOc3ccc4c(c3)CCC4)CC2)cc1`, the median effective dose (ED50) in data set [14] was 11.7 mg/kg; in data set [3], over 100 mg/kg; in data set [4], over 100 mg/kg. Besides, the inhibition in vivo at 25 mg/kg in data set [15] is 89%; in data set [12], 85%. This compound came in with a Delta t in data set [2] of -2.3 °C. For the same compound, the Ratio in data set [16] was 2.18. Also, in data set [6], the LD50 is over 1500 mg/kg.

On to `Cl.Cl.Fc1cc2c(cc1OCCCN1CCN(c3ccccc3)CC1)CCC2`, for which the inhibition in vivo at 25 mg/kg in data set [7] is 89%; in data set [12] it was 100%. The results for the median effective dose (ED50) in data set [17], in data set [3] and in data set [4] were 9.3 mg/kg, over 100 mg/kg and over 100 mg/kg, respectively. Besides, the Ratio in [9] is 5. In addition, the Delta t in [10] is -2.9 °C. This compound gave an LD50 in data set [6] of over 2000 mg/kg.

As to `Cl.Cl.Fc1ccc(N2CCN(CCCOc3ccc4c(c3)CCC4)CC2)cc1`, the Ratio in data set [9] was determined as 3.73. Also, the values for the inhibition in vivo at 25 mg/kg in data set [15] and in data set [12] were 100% and 88%, respectively. This compound gave a Delta t in data set [2] of -5 °C. For the same compound, the ED50 in [18] was 10.3 mg/kg; in data set [19] it was 43 mg/kg; in [20], 50 mg/kg. The compound further returned a median lethal dose (LD50) in [6] of over 2000 mg/kg.
